The record followed here is ChEMBL document CHEMBL1151428, “Capability of 11 antipneumococcal antibiotics to select for resistance by multistep and single-step methodologies” (2007).

As a reminder, the MIC is the lowest concentration found to suppress growth.

What all share (assay type): functional
In test [1] the test system is Streptococcus pneumoniae. As to the kind of experiment: Antimicrobial activity against drug-resistant Streptococcus pneumoniae isolate 3009 after 21 passages with gemifloxacin measured after 10 antibiotic-free subculture by multi-step resistance selection technique. A digest of the protocol: (§1)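 Mutants selected by daily broth passage in subinhibitory drug in cation-adjusted Mueller-Hinton broth with 5% lysed horse blood. Stability was tested by 10 daily passages on blood agar without antibiotic, then macrodilution MIC.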

Test [2] relates to Streptococcus pneumoniae. As to the kind of experiment: Antimicrobial activity against drug-resistant Streptococcus pneumoniae isolate 1076 after 14 passages with Telithromycin measured after 10 antibiotic-free subculture by multi-step resistance selection technique. A digest of the protocol: as §1
The subject of test [3] is Streptococcus pneumoniae. As to the kind of experiment: Antimicrobial activity against drug-resistant Streptococcus pneumoniae isolate 3009 after 19 passages by multi-step resistance selection technique. A digest of the protocol: (§2)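 Daily serial passage in subinhibitory drug levels in 1 ml cation-adjusted Mueller-Hinton broth with 5% lysed horse blood; fresh broth for tigecycline. Each day, 10 μl were taken from the tube one to two dilutions below the MIC whose turbidity matched the growth control, and used to set the next MIC. […] MIC by macrodilution.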

In test [4] the test system is Streptococcus pneumoniae. As to the kind of experiment: Antimicrobial activity against drug-resistant Streptococcus pneumoniae isolate 3665 after 38 passages by multi-step resistance selection technique. A digest of the protocol:
(§3)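 Daily serial passage in broth at subinhibitory drug levels: 1 ml cation-adjusted Mueller-Hinton broth with 5% lysed horse blood; fresh broth for tigecycline. Each day 10 μl inoculum taken from the tube one to two dilutions below MIC matching growth-control turbidity, used to set next MIC. Continued until ≥8-fold MIC rise, minimum 14, maximum 50 passages; MIC read by macrodilution.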

Test [5] deals with Streptococcus pneumoniae. As to the kind of experiment: Antimicrobial activity against drug-resistant Streptococcus pneumoniae isolate 3665 after 38 passages with moxifloxacin measured after 10 antibiotic-free subculture by multi-step resistance selection technique.
Test [6] has as its system Streptococcus pneumoniae. As to the kind of experiment: Antimicrobial activity against drug-resistant Streptococcus pneumoniae isolate 1076 after 35 passages by multi-step resistance selection technique. A digest of the protocol:
as §2

Test [7] has as its system Streptococcus pneumoniae. As to the kind of experiment: Antimicrobial activity against drug-resistant Streptococcus pneumoniae isolate 3676 after 50 passages by multi-step resistance selection technique. A digest of the protocol: as §3
Test [8] has as its system Streptococcus pneumoniae. As to the kind of experiment: Antimicrobial activity against drug-resistant Streptococcus pneumoniae isolate 2527 after 50 passages by multi-step resistance selection technique. A digest of the protocol:
as §2

Test [9] has as its system Streptococcus pneumoniae. As to the kind of experiment: Antimicrobial activity against drug-resistant Streptococcus pneumoniae isolate 3676 after 50 passages with moxifloxacin measured after 10 antibiotic-free subculture by multi-step resistance selection technique.
Test [10] deals with Streptococcus pneumoniae. As to the kind of experiment: Antimicrobial activity against drug-resistant Streptococcus pneumoniae isolate 1076 by NCCLS M7-A7 method.
Test [11] concerns Streptococcus pneumoniae. As to the kind of experiment: Antimicrobial activity against drug-resistant Streptococcus pneumoniae isolate 3243 after 20 passages by multi-step resistance selection technique. A digest of the protocol:
as §2

The test system of test [12] is Streptococcus pneumoniae. As to the kind of experiment: Antimicrobial activity against drug-resistant Streptococcus pneumoniae isolate 2527 by NCCLS M7-A7 method.
In test [13] the test system is Streptococcus pneumoniae. As to the kind of experiment: Antimicrobial activity against drug-resistant Streptococcus pneumoniae isolate 2527 after 14 passages with gemifloxacin measured after 10 antibiotic-free subculture by multi-step resistance selection technique. A digest of the protocol: as §1

In brackets after ≈: the same amount, converted by molar mass.

For `COc1c(N2C[C@@H]3CCCN[C@@H]3C2)c(F)cc2c(=O)c(C(=O)O)cn(C3CC3)c12` [MOXIFLOXACIN], the minimum inhibitory concentration (MIC) in the test with Streptococcus pneumoniae [1] amounted to 2 µg/mL (≈ 4.98 µM); against Streptococcus pneumoniae [2] it was 1 µg/mL (≈ 2.49 µM); in the test with Streptococcus pneumoniae [3] it was 2 µg/mL (≈ 4.98 µM); against Streptococcus pneumoniae [4], 1 µg/mL (≈ 2.49 µM); against Streptococcus pneumoniae [5], 1 µg/mL (≈ 2.49 µM); with Streptococcus pneumoniae [6], 8 µg/mL (≈ 19.9 µM). In addition, the MIC in the test with Streptococcus pneumoniae [7] stood at 8 µg/mL (≈ 19.9 µM); with Streptococcus pneumoniae [8], 8 µg/mL (≈ 19.9 µM); with Streptococcus pneumoniae [9] it was 8 µg/mL (≈ 19.9 µM); in the test with Streptococcus pneumoniae [10], 1 µg/mL (≈ 2.49 µM); with Streptococcus pneumoniae [11] it was 1 µg/mL (≈ 2.49 µM); against Streptococcus pneumoniae [12] it was 2 µg/mL (≈ 4.98 µM). Besides, the minimal inhibitory concentration (MIC) in the test with Streptococcus pneumoniae [13] turned out to be 8 µg/mL (≈ 19.9 µM).
